Source: ChEMBL document CHEMBL1155787, “Synthesis and biological evaluation of new disubstituted analogues of 6-methoxy-3-(3',4',5'-trimethoxybenzoyl)-1H-indole (BPR0L075), as potential antivascular agents” (Bioorg Med Chem, 2008)
Active and inactive are the calls of the source. No cut-off for these calls is given here.

species: Bos taurus; assay: Ratio of IC50 of drug to IC50 of colchicine for calf brain tubulin polymerization; conditions: not given
How it was run: (§1)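 Calf brain tubulin purified by three assembly–disassembly cycles, used at a final 2–3 mg/mL in pH 6.6 buffer (0.1 M MES, 0.5 mM MgCl2, 2 mM EGTA, 1 mM GTP). Assembly followed by turbidity at 400 nm at 37 °C.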

Question: For `COc1cc(C(=O)c2c[nH]c3c(OS(C)(=O)=O)c(OC)ccc23)cc(OC)c1OC`, which Ratio IC50 is on record?
Answer: 2.7

Question: Which Ratio IC50 does the source give for `COc1ccc(/C=C\c2cc(OC)c(OC)c(OC)c2)cc1O` [COMBRETASTATIN A4] here?
Answer: 0.7

Question: For `COc1cc2c(C(=O)c3cc(OC)c(OC)c(OC)c3)cn(S(=O)(=O)c3ccccc3)c2cc1OS(C)(=O)=O`, which Ratio IC50 is on record?
Answer: 18

Question: For `COc1cc2[nH]cc(C(=O)c3cc(OC)c(OC)c(OC)c3)c2cc1OS(C)(=O)=O`, which Activity is on record?
Answer: inactive

Question: Which Ratio IC50 does the source give for `COc1cc2c(cc1OS(C)(=O)=O)c(C(=O)c1cc(OC)c(OC)c(OC)c1)cn2S(=O)(=O)c1ccccc1` here?
Answer: 15

Question: For `COc1cc2c(C(=O)c3cc(OC)c(OC)c(OC)c3)c[nH]c2cc1OS(C)(=O)=O`, which Activity is on record?
Answer: inactive

Question: With `COc1cc2c(C(=O)c3cc(OC)c(OC)c(OC)c3)c[nH]c2cc1O` as the molecule, how does the Ratio IC50 read?
Answer: 12

Question: With `COc1ccc2c(C(=O)c3cc(OC)c(OC)c(OC)c3)c[nH]c2c1` as the molecule, how does the Ratio IC50 read?
Answer: 0.4

test system: B16; assay: Cytotoxicity against mouse B16 cells assessed as cell viability after 48 hrs by MTT test; type: functional, cell-based; conditions: B16, 48 h
How it was run: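 Murine B16 melanoma cells grown in DMEM with 2 mM L-glutamine, 10% FBS and penicillin/streptomycin at 37 °C, 5% CO2. Cells plated at 5000/well. After 24 h, compound added in triplicate at final 0.25 ng/mL to 25 µg/mL in 10-fold dilutions (DMSO stock, 1% DMSO controls). IC50 from 3–7 independent triplicate experiments.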

Question: With `COc1cc(C(=O)c2c[nH]c3c(OS(C)(=O)=O)c(OC)ccc23)cc(OC)c1OC` as the molecule, how does the IC50 read?
Answer: 0.17 µM

Question: With `COc1ccc(/C=C\c2cc(OC)c(OC)c(OC)c2)cc1O` [COMBRETASTATIN A4] as the molecule, how does the IC50 read?
Answer: 0.003 µM

Question: For `COc1cc2c(C(=O)c3cc(OC)c(OC)c(OC)c3)cn(S(=O)(=O)c3ccccc3)c2cc1OS(C)(=O)=O`, which IC50 is on record?
Answer: 3.14 µM

Question: Which IC50 does the source give for `COc1cc2[nH]cc(C(=O)c3cc(OC)c(OC)c(OC)c3)c2cc1OS(C)(=O)=O` here?
Answer: 13.7 µM

Question: With `COc1cc2c(cc1OS(C)(=O)=O)c(C(=O)c1cc(OC)c(OC)c(OC)c1)cn2S(=O)(=O)c1ccccc1` as the molecule, how does the IC50 read?
Answer: 3.29 µM

Question: With `COc1cc2c(C(=O)c3cc(OC)c(OC)c(OC)c3)c[nH]c2cc1OS(C)(=O)=O` as the molecule, how does the IC50 read?
Answer: 32.4 µM

Question: With `COc1cc2c(C(=O)c3cc(OC)c(OC)c(OC)c3)c[nH]c2cc1O` as the molecule, how does the IC50 read?
Answer: 5.07 µM

Question: For `COc1cc2c(c(OC)c1OC)-c1ccc(OC)c(=O)cc1[C@@H](NC(C)=O)CC2` [COLCHICINE], which IC50 is on record?
Answer: 0.031 µM

Question: Which IC50 does the source give for `COc1ccc2c(C(=O)c3cc(OC)c(OC)c(OC)c3)c[nH]c2c1` here?
Answer: 0.013 µM

test system: EA.hy 926; assay: Induction of morphological changes in human EA.hy 926 cells assessed as rounding up after 2 hrs; type: functional; conditions: not given
How it was run: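 EA.hy 926 cells (HUVEC–A549 fusion line) grown in DMEM with 2 mM glutamine, 10% FBS and penicillin/streptomycin at 37 °C, 5% CO2. Plated at 5000 cells/well and exposed in triplicate to 10-fold dilutions for 2 h. Solvent control was 1% DMSO. Wells photographed at the centre. Value is the lowest concentration at which rounding up was seen.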

Question: For `COc1cc(C(=O)c2c[nH]c3c(OS(C)(=O)=O)c(OC)ccc23)cc(OC)c1OC`, which Activity is on record?
Answer: 0.013 µM

Question: With `COc1ccc(/C=C\c2cc(OC)c(OC)c(OC)c2)cc1O` [COMBRETASTATIN A4] as the molecule, how does the Activity read?
Answer: 0.008 µM

Question: With `COc1cc2c(C(=O)c3cc(OC)c(OC)c(OC)c3)cn(S(=O)(=O)c3ccccc3)c2cc1OS(C)(=O)=O` as the molecule, how does the Activity read?
Answer: 1.3 µM

Question: Which Activity does the source give for `COc1cc2[nH]cc(C(=O)c3cc(OC)c(OC)c(OC)c3)c2cc1OS(C)(=O)=O` here?
Answer: 14.35 µM

Question: With `COc1cc2c(cc1OS(C)(=O)=O)c(C(=O)c1cc(OC)c(OC)c(OC)c1)cn2S(=O)(=O)c1ccccc1` as the molecule, how does the Activity read?
Answer: 10.86 µM

Question: For `COc1cc2c(C(=O)c3cc(OC)c(OC)c(OC)c3)c[nH]c2cc1OS(C)(=O)=O`, which Activity is on record?
Answer: 28.71 µM

Question: Which Activity does the source give for `COc1cc2c(C(=O)c3cc(OC)c(OC)c(OC)c3)c[nH]c2cc1O` here?
Answer: 8.74 µM

Question: Which Activity does the source give for `COc1cc2c(c(OC)c1OC)-c1ccc(OC)c(=O)cc1[C@@H](NC(C)=O)CC2` [COLCHICINE] here?
Answer: 0.003 µM

Question: Which Activity does the source give for `COc1ccc2c(C(=O)c3cc(OC)c(OC)c(OC)c3)c[nH]c2c1` here?
Answer: 0.007 µM

test system: not listed separately; assay: Inhibition of tubulin polymerization; conditions: not given; how it was run: as §1

Question: With `COc1ccc(/C=C\c2cc(OC)c(OC)c(OC)c2)cc1O` [COMBRETASTATIN A4] as the molecule, how does the IC50 read?
Answer: 2.2 µM

Question: For `COc1ccc2c(C(=O)c3cc(OC)c(OC)c(OC)c3)c[nH]c2c1`, which IC50 is on record?
Answer: 2.8 µM
